ChEMBL document CHEMBL1137646, “Intracellular metabolism and persistence of the anti-human immunodeficiency virus activity of 2',3'-didehydro-3'-deoxy-4'-ethynylthymidine, a novel thymidine analog” (Antimicrob Agents Chemother, 2007)

Key:
[1] = biological target: Human immunodeficiency virus type 1 reverse transcriptase (Human immunodeficiency virus 1) (UniProt Q72547); experiment: Ratio of Ki to Km for HIV1 reverse transcriptase
RKO [2] = experiment: Induction of thymidylate kinase expression in human RKO cells expressing Tet-On gene after 48 hrs by Western blotting; format: functional, cell-based
Summary of the method: (§1)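 Tet-On TMPK RKO cells were grown with doxycycline at 0, 50 or 3,000 ng/ml to induce TMPK. Expression was assessed by Western blotting with actin as the internal control.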

RKO [3] = experiment: Induction of thymidylate kinase expression in human RKO cells expressing Tet-On gene after 48 hrs by Western blotting relative to control; format: functional; summary of the method: as §1
RKO [4] = experiment: Induction of 3-phosphoglycerate kinase expression in human RKO cells expressing Tet-On gene at 100 ng/ml after 72 hrs by Western blotting relative to control

Row | Ki/Km [1] | SMILES | Activity (RKO [2]) | fold change (FC) (RKO [3]) | fold change (FC) (RKO [4])
1 | 0.15 | C#C[C@@]1(COP(=O)(O)OP(=O)(O)OP(=O)(O)O)C=C[C@H](n2cc(C)c(=O)[nH]c2=O)O1 |  |  | 
2 | 1.1 | Cc1cn([C@H]2C=C[C@@H](COP(=O)(O)OP(=O)(O)OP(=O)(O)O)O2)c(=O)[nH]c1=O |  |  | 
3 |  | C[C@H]1c2cccc(O)c2C(=O)C2=C(O)[C@]3(O)C(=O)C(C(N)=O)=C(O)[C@@H](N(C)C)[C@@H]3[C@@H](O)[C@@H]21.O [DOXYCYCLINE] | Dose-dependent effect | 5 | 3
